From ChEMBL document CHEMBL2057177, “Analogues of fenarimol are potent inhibitors of Trypanosoma cruzi and are efficacious in a murine model of Chagas disease” (J Med Chem, 2012)
Converted amounts (≈) assume the structure as drawn. Values belong to the compound of their own block, whether it stands above or below them. The source made the active and inactive calls. The rule behind the calls is not given here.

Columns and labels:
[1] = Apparent volume of distribution at steady state in Sprague-Dawley rat at 4.8 mg/kg, iv; assay type: ADME, organism-based; parameters: dose 4.8 mg/kg, route intravenous; details: in vivo, read-out: Vdss(app)
How it was run: (§1)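 Overnight-fasted male Sprague–Dawley rats (272–320 g), n = 2 per route. IV dose given as a 10 min jugular infusion in aqueous solution; oral dose by gavage as aqueous suspension. Arterial blood taken via carotid cannula up to 24 h. Plasma measured by LC-MS after acetonitrile precipitation. Noncompartmental analysis. Blood clearance = plasma clearance divided by in vitro blood/plasma ratio. Bioavailability from mean dose-normalised AUC0–inf, oral versus IV.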

CYP3A4/5 = CYP3A4/5 (Homo sapiens, UniProt P08684+P20815); experiment: Inhibition of CYP3A4/5 in human liver microsomes; assay type: ADME, Microsome
[2] = Blood Clearance in Sprague-Dawley rat at 4.8 mg/kg, iv; assay type: ADME, organism-based; parameters: dose 4.8 mg/kg, route intravenous; details: whole blood; how it was run: as §1
[3] = Kinetic solubility of the compound at pH 6.5 by nephelometric analysis; assay type: physicochemical; details: buffer, read-out: Kinetic_solubility
[4] = Oral bioavailability in Sprague-Dawley rat at 15.7 mg/kg; assay type: ADME, organism-based; details: in vivo; how it was run: as §1
Trypanosoma cruzi [5] = experiment: Antitrypanosomal activity against trypomastigotes of Trypanosoma cruzi Tulahuen expressing the beta- galactosidase gene infected rat L6 cells after 96 hrs; assay type: functional, organism-based; details: L6, 96 h
How it was run: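 Tulahuén trypomastigotes expressing β-galactosidase, maintained by serial passage in L6 cells. L6 cells seeded and left 24 h at 37 °C, 5% CO2, then infected at MOI 3 for 48 h. Compound exposure 96 h, benznidazole control. CPRG with 0.3% Nonidet P-40 added, absorbance at 530 nm after 4−6 h. IC50 taken from % inhibition curve; mean of at least two assays.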

[6] = Elimination half life in Sprague-Dawley rat at 4.8 mg/kg, iv; assay type: ADME, organism-based; parameters: dose 4.8 mg/kg, route intravenous; details: in vivo, read-out: beta t1/2 (converted); how it was run: as §1
[7] = Plasma concentration in Swiss mouse at 100 mg/kg, po after 1 hr; assay type: ADME, organism-based; parameters: dose 100 mg/kg, route oral
How it was run: (§2)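 Nonfasted male Swiss Outbred mice weighing 23.8−39.9 g, with food and water freely available, dosed by oral gavage as an aqueous solution or suspension. Plasma proteins precipitated with acetonitrile and compound quantified by LC-MS against standards made in blank mouse plasma. Lower limit of quantitation 0.001−0.015 μM.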

Trypanosoma cruzi [8] = experiment: Antitrypanosomal activity against trypomastigotes of Trypanosoma cruzi Tulahuen infected in Swiss mouse model of chagas disease assessed as increase of host survival at 20 mg/kg, po administered 8 days after post infection qd for 5 days; assay type: functional, organism-based; parameters: dose 20 mg/kg
[9] = Plasma concentration in Swiss mouse at 10 mg/kg, po after 1 hr; assay type: ADME, organism-based; parameters: dose 10 mg/kg, route oral
How it was run: (§3)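 Nonfasted male Swiss outbred mice (23.8–39.9 g), fed throughout. Dosed by oral gavage as solution or suspension in aqueous vehicle. Plasma assayed by LC-MS against blank-plasma standards after acetonitrile precipitation; LLOQ 0.001–0.015 μM.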

[10] = Plasma concentration in Swiss mouse at 20 mg/kg, po after 1 hr; assay type: ADME, organism-based; parameters: dose 20 mg/kg, route oral; how it was run: as §3
Trypanosoma cruzi [11] = experiment: Antitrypanosomal activity against trypomastigotes of Trypanosoma cruzi Tulahuen infected in Swiss mouse model of chagas disease assessed as decrease in parasite level in blood at 100 mg/kg, po administered 8 days after post infection qd for 5 days; assay type: functional; parameters: scale not given: the % may be the effect or the level left
Trypanosoma cruzi [12] = experiment: Antitrypanosomal activity against trypomastigotes of Trypanosoma cruzi Tulahuen infected in Swiss mouse model of chagas disease assessed as decrease in parasite level in blood at 50 mg/kg, po administered 8 days after post infection qd for 5 days; assay type: functional; parameters: scale not given: the % may be the effect or the level left
How it was run: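 Female outbred Swiss mice, about 8 weeks old, infected ip with Tulahuén parasites; five mice per group. Daily dosing starts day 8 post-infection. Oral doses given by gavage in HPMC vehicle (0.5% HPMC, 0.4% Tween 80, 0.5% benzyl alcohol); ip doses in PBS with 0.4% Tween 80 and 10% PEG400. Tail-prick blood taken days 8, 9, 12, 14, 16, 19 and 27 post-infection, red cells lysed, and live trypomastigotes counted by hemocytometer. % efficacy = (vehicle mean − treated mean)/vehicle mean × 100. Survival recorded as surviving/infected-and-treated.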

[13] = Oral bioavailability in Sprague-Dawley rat at 15.2 mg/kg; assay type: ADME, organism-based; details: in vivo; how it was run: as §1
[14] = Elimination half life in Sprague-Dawley rat at 4.2 mg/kg, iv; assay type: ADME, organism-based; parameters: dose 4.2 mg/kg, route intravenous; details: in vivo, read-out: beta t1/2 (converted); how it was run: as §1
[15] = Plasma concentration in Swiss mouse at 10 mg/kg, po after 8 hrs; assay type: ADME, organism-based; parameters: dose 10 mg/kg, route oral; how it was run: as §3
[16] = Plasma concentration in Swiss mouse at 100 mg/kg, po after 8 hrs; assay type: ADME, organism-based; parameters: dose 100 mg/kg, route oral; how it was run: as §2
[17] = Therapeutic index, ratio of IC50 for rat L6 cells to IC50 for trypomastigotes of Trypanosoma cruzi Tulahuen; assay type: cell-based; details: read-out: Ratio IC50
[18] = Plasma concentration in Swiss mouse at 20 mg/kg, po after 8 hrs; assay type: ADME, organism-based; parameters: dose 20 mg/kg, route oral; how it was run: as §3
[19] = Plasma concentration in Swiss mouse at 50 mg/kg, po after 8 hrs; assay type: ADME, organism-based; parameters: dose 50 mg/kg, route oral; how it was run: as §3
[20] = Blood Clearance in Sprague-Dawley rat at 4.2 mg/kg, iv; assay type: ADME, organism-based; parameters: dose 4.2 mg/kg, route intravenous; details: whole blood; how it was run: as §1
[21] = Plasma concentration in Swiss mouse at 50 mg/kg, po after 1 hr; assay type: ADME, organism-based; parameters: dose 50 mg/kg, route oral; how it was run: as §3
[22] = Plasma concentration in Swiss mouse at 50 mg/kg, po after 24 hrs; assay type: ADME, organism-based; parameters: dose 50 mg/kg, route oral; how it was run: as §3
[23] = Apparent volume of distribution at steady state in Sprague-Dawley rat at 4.2 mg/kg, iv; assay type: ADME, organism-based; parameters: dose 4.2 mg/kg, route intravenous; details: in vivo, read-out: Vdss(app); how it was run: as §1
Trypanosoma cruzi [24] = experiment: Antitrypanosomal activity against trypomastigotes of Trypanosoma cruzi Tulahuen infected in Swiss mouse model of chagas disease assessed as increase of host survival at 50 mg/kg, po administered 8 days after post infection qd for 5 days; assay type: functional, organism-based; parameters: dose 50 mg/kg
L6 = experiment: Cytotoxicity against rat L6 cells after 72 hrs by Alamar Blue assay; assay type: cell-based; details: L6, 72 h
How it was run: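 L6 rat skeletal myoblasts in RPMI 1640 with 10% FBS. Exposed to compound for 72 h, seven-point serial dilutions in triplicate. Alamar Blue read at 570 and 630 nm. IC50 is the mean of at least two assays; podophyllotoxin used as control.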

Trypanosoma cruzi [25] = experiment: Antitrypanosomal activity against trypomastigotes of Trypanosoma cruzi Tulahuen infected in Swiss mouse model of chagas disease assessed as decrease in parasite level in blood at 20 mg/kg, po administered 8 days after post infection qd for 5 days; parameters: scale not given: the % may be the effect or the level left

Vd [1]: 9.1 L/kg
IC50 (CYP3A4/5): 4.4 µM
clearance [2]: 73.9 mL/min/kg
solubility kinetic [3]: 12.5 µg/mL (≈ 33.4 µM)
bioavailability [4]: 7.4%
IC50 (Trypanosoma cruzi [5]): 0.008 µM
half-life [6]: 11.3 h
SMILES: CC(C)Oc1ncc(C(O)(c2cccnc2)c2ccc(Cl)cc2F)cn1 (racemic)

concentration at 1 h [7]: 19.5 µM
concentration at 1 h [9]: 6.8 µM
concentration at 1 h [10]: 10.3 µM
bioavailability [13]: 95%
half-life [14]: 6.1 h
IC50 (CYP3A4/5): 2.6 µM
concentration at 8 h [15]: 0.4 µM
concentration at 8 h [16]: 6.5 µM
concentration at 8 h [18]: 1.9 µM
concentration at 8 h [19]: 15.9 µM
solubility kinetic [3]: 50 µg/mL (≈ 148 µM)
clearance [20]: 18.9 mL/min/kg
concentration at 1 h [21]: 13.7 µM
IC50 (Trypanosoma cruzi [5]): 0.03 µM
concentration at 24 h [22]: 0.06 µM
Vd [23]: 3.6 L/kg
SMILES: NC(=O)c1cccc(C(O)(c2ccc(Cl)cc2)c2cccnc2)c1 (racemic)
Activity (Trypanosoma cruzi [8]): Active
Activity (Trypanosoma cruzi [11]): >95%
Activity (Trypanosoma cruzi [12]): 65%
selectivity ratio [17]: > 500
Activity (Trypanosoma cruzi [24]): Active
IC50 (L6): > 100 µM
Activity (Trypanosoma cruzi [25]): 0%
